# ChEMBL document CHEMBL3232756, “Synthesis and biological evaluation of N-dehydrodipeptidyl-N,N'-dicyclohexylurea analogs” (Eur J Med Chem, 2014)
# Columns and labels:
# [1] = test system: Aspergillus niger; assay: Antimicrobial activity against Aspergillus niger MTCC 292 at 500 ug/ml after 24 hrs by cup plate method; assay type: functional; details: MTCC 292, 24 h, read-out: DIZ
# [2] = test system: Candida albicans; assay: Antimicrobial activity against Candida albicans MTCC 227 at 500 ug/ml after 24 hrs by cup plate method; assay type: functional; details: MTCC 227, 24 h, read-out: DIZ
# [3] = Antioxidant activity assessed as trolox equivalents of cupric reducing antioxidant capacity after 30 mins; assay type: functional
# In short: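 Mix of 1 ml CuCl2 (10 mM), 1 ml ethanolic neocuproine (7.5 mM), 1 ml ammonium acetate buffer (pH 7.0, 1 M), 1 ml compound or standard solution and 0.1 ml water, total 4.1 ml. A450 read after 30 min against reagent blank. TEAC = ε test/ε Trolox.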
# [4] = test system: Mus musculus; assay: Acute toxicity in Swiss albino mouse assessed as mortality up to 1500 mg/kg, po; assay type: organism-based; set-up: dose 1500 mg/kg, route oral; details: in vivo
# In short: (§1)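 Swiss albino mice (6–8 weeks, 25–30 g) were dosed orally at 500, 1000 or 1500 mg/kg, following OECD guidelines. Body weight, food and water intake, behavioural patterns and mortality were recorded and compared with a control group.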
# [5] = test system: Radical scavenging activity; assay: Antioxidant activity assessed as DPPH radical scavenging activity after 20 to 30 mins; assay type: functional
# In short: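 Test solution (2 ml at 25, 50, 75, 100, 125) mixed with 2 ml ethanolic DPPH, held in the dark at ambient temperature 20–30 min, then A517 read against an ethanol blank. Tocopherol used as standard. % scavenging = (Acontrol−Atest)/Acontrol×100, run in triplicate. IC50 read graphically from the % scavenging versus concentration plot.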
# [6] = test system: Pseudomonas aeruginosa; assay: Antimicrobial activity against Pseudomonas aeruginosa MTCC 1688 at 0.02 ml of 1 mg/ml after 24 hrs by cup plate method; assay type: functional; details: MTCC 1688, 24 h, read-out: DIZ
# In short: (§2)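 Cup-plate diffusion on Mueller-Hinton/nutrient agar swab-streaked with suspension, 6 mm cups bored. Each compound at 1 mg/ml in DMSO, 0.02 ml per cup; DMSO as solvent control. Amoxicillin for bacteria and fluconazole for fungi at 200 and 500 respectively as references. Incubation 37 °C for 24 h. Inhibition zone diameter in mm, triplicate, mean ± SD.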
# [7] = test system: Mus musculus; assay: Acute toxicity in Swiss albino mouse assessed as gross behavioral changes up to 1500 mg/kg, po; assay type: organism-based; set-up: dose 1500 mg/kg, route oral; details: in vivo; in short: as §1
# [8] = test system: Bacillus subtilis; assay: Antimicrobial activity against Bacillus subtilis MTCC 441 at 0.02 ml of 1 mg/ml after 24 hrs by cup plate method; assay type: functional; details: MTCC 441, 24 h, read-out: DIZ; in short: as §2
# [9] = Antioxidant activity assessed as hydroxyl radical scavenging activity after 15 mins; assay type: functional
# In short: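 Deoxyribose degradation mix: 2-deoxy-2-ribose 2.8 mM, KH2PO4–KOH 20 mM pH 7.4, FeCl3, EDTA, H2O2 1.0 mM, ascorbic acid, plus compound in methanol. Incubated 1 h at 37 °C. A 0.5 ml aliquot taken with 1 ml 2.8% TCA and 1 ml 1% TBA, heated 90 °C for 15 min, cooled, A532 read. % inhibition against blank.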
# [10] = test system: Brain; assay: Antioxidant activity against lipid peroxidation in Wister rat brain homogenates assessed as thiobarbituric acid reactive substance formation after 30 mins by spectrophotometer analysis; assay type: functional, tissue-based; details: 0.5 h
# In short: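 Whole brain minus cerebellum from overnight-fasted rats of either sex, 200–220 g. Homogenized 10% w/v in 0.15 M KCl and spun at 800 rpm for 10 min. Reaction incubated 37 °C for 30 min, then TBA:TCA (1:1) and BHT added, heated 80 °C for 20 min, cooled, centrifuged, A532 read.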
# [11] = test system: Staphylococcus aureus; assay: Antimicrobial activity against Staphylococcus aureus MTCC 96 at 0.02 ml of 1 mg/ml after 24 hrs by cup plate method; assay type: functional; details: MTCC 96, 24 h, read-out: DIZ; in short: as §2
# [12] = test system: Mus musculus; assay: Analgesic activity in Swiss albino mouse assessed as inhibition of acetic acid-induced writhing response at 100 mg/kg, po administered 1 hr before acetic acid challenge after 5 mins; assay type: functional
# [13] = test system: Aspergillus niger; assay: Antimicrobial activity against Aspergillus niger MTCC 292 at 0.02 ml of 1 mg/ml after 24 hrs by cup plate method; assay type: functional; details: MTCC 292, 24 h, read-out: DIZ; in short: as §2
# [14] = test system: Escherichia coli; assay: Antimicrobial activity against Escherichia coli ESS 2231 at 0.02 ml of 1 mg/ml after 24 hrs by cup plate method; assay type: functional; details: ESS 2231, 24 h, read-out: DIZ; in short: as §2
# [15] = Cytotoxicity against brine shrimps larvae assessed as mortality after 24 hrs; assay type: organism-based; details: artemia, in vivo; read-out: ED50
# In short: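 Shrimp eggs were hatched in filtered artificial sea water (38 g sea salt/L) in a divided tank. Larvae were exposed in vials at several concentrations under a lamp, and survivors were counted 24 h later. ED50 and 95% confidence intervals were derived from % larvae surviving by Finney probit analysis.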
# [16] = test system: Rattus norvegicus; assay: Antiinflammatory activity in Wister rat assessed as inhibition of carrageenan-induced paw edema at 100 mg/kg, po administered 1 hr before carrageenan challenge measured after 3 hrs by plethysmograph analysis; assay type: functional
# In short: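 Rats of either sex, 150–220 g, food withheld 4 h. Compound or diclofenac sodium 100 mg/kg p.o., or 0.5% sodium CMC at 10 ml/kg as vehicle control, given 1 h before 0.05 ml of 1% carrageenan subplantar into the right hind paw. Paw volume read by water-displacement plethysmograph at 0, 30, 60, 120 and 180 min. % edema inhibition = 100(1−Vt/Vc); n=5, control n=6; ANOVA/Dunnett.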
# [17] = test system: Candida albicans; assay: Antimicrobial activity against Candida albicans MTCC 227 at 0.02 ml of 1 mg/ml after 24 hrs by cup plate method; assay type: functional; details: MTCC 227, 24 h, read-out: DIZ; in short: as §2
# [18] = test system: Pseudomonas aeruginosa; assay: Antimicrobial activity against Pseudomonas aeruginosa MTCC 1688 at 200 ug/ml after 24 hrs by cup plate method; assay type: functional; details: MTCC 1688, 24 h, read-out: DIZ
# [19] = test system: Escherichia coli; assay: Antimicrobial activity against Escherichia coli ESS 2231 at 200 ug/ml after 24 hrs by cup plate method; assay type: functional; details: ESS 2231, 24 h, read-out: DIZ
# [20] = test system: Staphylococcus aureus; assay: Antimicrobial activity against Staphylococcus aureus MTCC 96 at 200 ug/ml after 24 hrs by cup plate method; assay type: functional; details: MTCC 96, 24 h, read-out: DIZ
# [21] = test system: Bacillus subtilis; assay: Antimicrobial activity against Bacillus subtilis MTCC 441 at 200 ug/ml after 24 hrs by cup plate method; assay type: functional; details: MTCC 441, 24 h, read-out: DIZ
SMILES,TEAC (Trolox equivalents) [3],Activity [4],IC50 [5] [µM],zone of inhibition at 1000 µg/mL [6] [mm],Activity [7],zone of inhibition at 1000 µg/mL [8] [mm],IC50 [9] [µM],IC50 [10] [µM],zone of inhibition at 1000 µg/mL [11] [mm],inhibition in vivo at 100 mg/kg [12] [%],zone of inhibition at 1000 µg/mL [13] [mm],zone of inhibition at 1000 µg/mL [14] [mm],LC50 at 24 h [15] [µg/mL],inhibition in vivo at 100 mg/kg [16] [%],zone of inhibition at 1000 µg/mL [17] [mm],other results
OC(Cn1cncn1)(Cn1cncn1)c1ccc(F)cc1F [FLUCONAZOLE],,,,,,,,,,,,,,,,zone of inhibition at 500 µg/mL [1]: 24 mm; zone of inhibition at 500 µg/mL [2]: 23.2 mm
O=C(NCC(=O)N(C(=O)NC1CCCCC1)C1CCCCC1)/C(=C\c1ccc(O)cc1)NC(=O)c1ccccc1,2.91,Non-toxic,51,18.5,Non-toxic,22.4,74.7,65.6,13.4,27.6,12.4,19.8,9.1,31.5,13.2,
O=C(NC(CS)C(=O)N(C(=O)NC1CCCCC1)C1CCCCC1)/C(=C\c1ccc(Cl)cc1)NC(=O)c1ccccc1 (stereo unspecified),2.65,Non-toxic,57.1,17.4,Non-toxic,18.4,66.3,60.7,16.5,40.8,21.2,18.3,10,22.8,13.5,
CC1(C)S[C@@H]2[C@H](NC(=O)[C@H](N)c3ccc(O)cc3)C(=O)N2[C@H]1C(=O)O [AMOXICILLIN],,,,,,,,,,,,,,,,zone of inhibition at 200 µg/mL [18]: 21.4 mm; zone of inhibition at 200 µg/mL [19]: 22.6 mm; zone of inhibition at 200 µg/mL [20]: 22 mm; zone of inhibition at 200 µg/mL [21]: 21.2 mm
O=C(NCC(=O)N(C(=O)NC1CCCCC1)C1CCCCC1)/C(=C\c1ccccc1)NC(=O)c1ccccc1,0.89,Non-toxic,49.8,19.4,Non-toxic,19.2,57.1,58.8,18.1,54,19.1,20.2,6.02,35.5,20.7,
O=C(NC(CS)C(=O)N(C(=O)NC1CCCCC1)C1CCCCC1)/C(=C\c1ccc(O)cc1)NC(=O)c1ccccc1 (stereo unspecified),3.91,Non-toxic,47.2,20.7,Non-toxic,24.4,54,54.4,24.8,43.2,24.5,23.5,4.38,41.3,26.6,
